{"source": "ChEMBL document CHEMBL4842338", "about": "“System-oriented optimization of multi-target 2,6-diaminopurine derivatives: Easily accessible broad-spectrum antivirals active against flaviviruses, influenza virus and SARS-CoV-2” (Eur J Med Chem, 2021)", "key": {"[1]": {"assay": "Selectivity index, ratio of CC50 for human Huh-7 cells to IC50 for Dengue virus serotype 2 New Guinea C infected in pre-seeded Huh-7 cells assessed as inhibition of viral replication incubated for 72 hrs by immunodetection based secondary yield reduction assay", "assay_type": "toxicity, cell-based", "conditions": "read-out: Selectivity Index; call rule not given here"}, "[2]": {"assay": "Inhibition of Dengue virus 2 […] RNA dependent RNA polymerase incubated for 10 mins by picogreen staining based fluorescent analysis (Rvb= 0.27+/-0.03 uM)", "design": "species or system dengue virus type 2"}, "[3]": {"assay": "Inhibition of DENV NS5-MTase domain using GpppA2'OMe-RNA74 as a substrate incubated for 30 mins by filter binding assay", "design": "species or system dengue virus type 2", "summary_of_the_method": "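MTase (1 μM) incubated with increasing inhibitor in 40 mM Tris-HCl pH 7.5, 5 mM DTT, 10 μM AdoMet ([3H]-labelled), 0.5 μM GpppA2′OMe-RNA74 substrate, 30 °C for 30 min; stopped in ice-cold 100 μM AdoHcy; DEAE filter binding, scintillation counting.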"}, "[4]": {"assay": "Inhibition of full length ZIKA virus NS5 RNA dependent RNA polymerase incubated for 10 mins by picogreen staining based fluorescent analysis (Rvb= 1+/-0.2 uM)"}, "[5]": {"assay": "Selectivity index, ratio of CC50 for human Huh-7 cells to IC50 for Zika virus H/PF/2013 infected in pre-seeded Huh-7 cells assessed as inhibition of viral replication incubated for 72 hrs by immunodetection based secondary yield reduction assay", "assay_type": "toxicity, cell-based", "conditions": "read-out: Selectivity Index"}, "[6]": {"assay": "Selectivity index, ratio of CC50 for MDCK cells to IC50 for Influenza A Puerto Rico/8/34/H1N1 infected in MDCK cells", "assay_type": "toxicity, cell-based", "conditions": "dog, read-out: Selectivity Index", "summary_of_the_method": "(§1)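 MDCK or A549 cells (2.5 × 10⁵/well) infected with A/Puerto Rico/8/34 H1N1 for 1 h at 37 °C, then washed. Compound (0.5–20 μM) added in 2% FBS medium for 24 h, with DMSO final ≤0.2%. Virus in supernatants read by hemagglutination. CC₅₀ by MTT (2 × 10⁴ cells/well, same concentrations, 24 h, absorbance 570 nm). SI = CC₅₀/IC₅₀.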"}, "[7]": {"assay": "Selectivity index, ratio of CC50 for human A549 cells to IC50 for Influenza A Puerto Rico/8/34/H1N1 infected in human A549 cells", "assay_type": "toxicity, cell-based", "conditions": "read-out: Selectivity Index", "summary_of_the_method": "as §1"}, "[8]": {"tested_on": "MDCK", "assay": "Cytotoxicity against MDCK cells assessed as reduction in cell viability measured after 24 hrs by MTT assay", "assay_type": "cell-based, Canis lupus familiaris", "conditions": "dog, mdck, 24 h"}, "[9]": {"target": "Abl (Tyrosine-protein kinase ABL1) (Homo sapiens, UniProt P00519)", "sequence (P00519 whole entry)": "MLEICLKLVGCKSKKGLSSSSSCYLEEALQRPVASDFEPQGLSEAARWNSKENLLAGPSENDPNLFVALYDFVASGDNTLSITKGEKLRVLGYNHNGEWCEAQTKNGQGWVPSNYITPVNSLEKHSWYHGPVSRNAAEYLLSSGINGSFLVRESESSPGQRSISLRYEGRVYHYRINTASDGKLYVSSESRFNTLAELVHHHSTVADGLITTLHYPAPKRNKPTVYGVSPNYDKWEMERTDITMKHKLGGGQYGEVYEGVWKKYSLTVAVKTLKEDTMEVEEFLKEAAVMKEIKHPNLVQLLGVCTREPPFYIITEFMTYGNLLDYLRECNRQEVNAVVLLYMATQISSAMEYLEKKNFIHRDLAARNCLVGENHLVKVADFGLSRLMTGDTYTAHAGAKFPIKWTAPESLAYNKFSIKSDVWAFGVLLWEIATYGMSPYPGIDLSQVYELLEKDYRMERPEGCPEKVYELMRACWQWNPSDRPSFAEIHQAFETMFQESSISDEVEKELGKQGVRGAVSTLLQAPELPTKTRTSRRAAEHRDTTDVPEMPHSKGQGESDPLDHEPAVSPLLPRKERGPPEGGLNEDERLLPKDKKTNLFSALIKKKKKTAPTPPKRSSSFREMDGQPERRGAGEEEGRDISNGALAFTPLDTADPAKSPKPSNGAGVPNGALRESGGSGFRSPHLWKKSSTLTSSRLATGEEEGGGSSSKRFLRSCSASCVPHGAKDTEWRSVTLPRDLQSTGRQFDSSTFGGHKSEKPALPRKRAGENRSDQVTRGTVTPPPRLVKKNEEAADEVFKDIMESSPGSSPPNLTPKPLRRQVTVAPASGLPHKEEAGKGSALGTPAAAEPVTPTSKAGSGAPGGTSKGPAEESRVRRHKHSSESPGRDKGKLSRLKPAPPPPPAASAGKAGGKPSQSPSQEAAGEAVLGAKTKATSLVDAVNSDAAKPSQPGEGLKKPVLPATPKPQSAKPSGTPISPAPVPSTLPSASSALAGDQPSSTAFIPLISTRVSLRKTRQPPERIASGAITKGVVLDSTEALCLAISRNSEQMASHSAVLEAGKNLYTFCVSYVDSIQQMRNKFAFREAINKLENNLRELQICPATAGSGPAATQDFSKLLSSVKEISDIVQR", "assay": "Inhibition of human recombinant N terminal His6 tagged Abl (27 to end residue) assessed as residual activity at 5 uM using KKGEAIYAADFA-NH2 as a substrate in the presence of NP-40 incubated for 10 mins by scintillation counting analysis relative to control", "conditions": "probe KKGEAIYAADFA-NH2, read-out: Activity", "summary_of_the_method": "(§2)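 Compounds at fixed 5 μM; 10–50 ng kinase, substrate and NP-40/BSA per supplementary table, 10 μL at 30 °C for 10 min in low-binding tubes. Reactions spotted on filter, dried, scintillation counted. Mean ± SD of two independent experiments.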"}, "[10]": {"tested_on": "Influenza A virus", "assay": "Antiviral activity against Influenza A Puerto Rico/8/34/H1N1 infected in MDCK cells assessed as inhibition of viral replication measured in supernatants of infected cells after 24 hrs by hemagglutination assay", "assay_type": "functional, organism-based", "conditions": "A/Puerto Rico/8/1934(H1N1)"}, "[11]": {"tested_on": "A549", "assay": "Cytotoxicity against human A549 cells assessed as reduction in cell viability measured after 24 hrs by MTT assay", "assay_type": "cell-based", "conditions": "a549, 24 h"}, "[12]": {"assay": "Inhibition of full length Dengue virus 2 NS5 RNA dependent RNA polymerase incubated for 10 mins by picogreen staining based fluorescent analysis (Rvb= 0.32+/-0.05 uM)", "design": "species or system dengue virus type 2"}, "[13]": {"tested_on": "Zika virus", "assay": "Antiviral activity against Zika virus H/PF/2013 infected in pre-seeded Huh-7 cells assessed as inhibition of viral replication incubated for 72 hrs by immunodetection based secondary yield reduction assay", "assay_type": "functional, organism-based", "conditions": "H/PF/2013, Huh-7, 72 h"}, "[14]": {"assay": "Cytotoxicity against human Huh-7 cells assessed as reduction in cell viability by Celltiter-Glo luminescent cell viability assay", "assay_type": "cell-based", "conditions": "Huh-7 cells", "summary_of_the_method": "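Compound-exposed cells assessed by CellTiter-Glo luminescence versus DMSO control; CC50 from dose-response.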"}, "[15]": {"target": "Fyn (Tyrosine-protein kinase Fyn) (Homo sapiens, UniProt P06241)", "sequence (P06241 whole entry)": "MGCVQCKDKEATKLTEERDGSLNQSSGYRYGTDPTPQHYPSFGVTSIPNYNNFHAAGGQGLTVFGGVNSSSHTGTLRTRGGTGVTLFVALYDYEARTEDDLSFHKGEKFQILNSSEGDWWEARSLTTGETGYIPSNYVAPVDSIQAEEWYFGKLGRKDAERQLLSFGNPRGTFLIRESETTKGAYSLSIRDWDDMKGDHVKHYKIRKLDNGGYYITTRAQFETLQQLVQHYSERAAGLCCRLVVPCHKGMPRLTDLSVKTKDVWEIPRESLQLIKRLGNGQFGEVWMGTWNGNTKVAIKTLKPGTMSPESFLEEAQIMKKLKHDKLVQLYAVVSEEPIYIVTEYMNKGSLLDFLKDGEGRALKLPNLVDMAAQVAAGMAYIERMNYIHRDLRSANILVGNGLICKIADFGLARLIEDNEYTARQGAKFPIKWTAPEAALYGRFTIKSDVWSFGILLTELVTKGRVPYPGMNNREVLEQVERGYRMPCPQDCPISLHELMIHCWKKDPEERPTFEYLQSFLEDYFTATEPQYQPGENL", "assay": "Inhibition of human recombinant N terminal His6 tagged full length Fyn assessed as residual activity at 5 uM using […] as a substrate in the presence of NP-40 incubated for 10 mins by scintillation counting analysis relative to control", "conditions": "probe […], read-out: Activity", "summary_of_the_method": "as §2"}, "[16]": {"assay": "Inhibition of full length ZIKV NS5-MTase domain using 7MeGpppAC4 as a substrate incubated for 30 mins by filter binding assay", "design": "species or system Zika virus"}, "[17]": {"target": "PIK3CA (Phosphatidylinositol 4,5-bisphosphate 3-kinase catalytic subunit alpha isoform) (Homo sapiens, UniProt P42336)", "sequence (P42336 whole entry, canonical isoform)": "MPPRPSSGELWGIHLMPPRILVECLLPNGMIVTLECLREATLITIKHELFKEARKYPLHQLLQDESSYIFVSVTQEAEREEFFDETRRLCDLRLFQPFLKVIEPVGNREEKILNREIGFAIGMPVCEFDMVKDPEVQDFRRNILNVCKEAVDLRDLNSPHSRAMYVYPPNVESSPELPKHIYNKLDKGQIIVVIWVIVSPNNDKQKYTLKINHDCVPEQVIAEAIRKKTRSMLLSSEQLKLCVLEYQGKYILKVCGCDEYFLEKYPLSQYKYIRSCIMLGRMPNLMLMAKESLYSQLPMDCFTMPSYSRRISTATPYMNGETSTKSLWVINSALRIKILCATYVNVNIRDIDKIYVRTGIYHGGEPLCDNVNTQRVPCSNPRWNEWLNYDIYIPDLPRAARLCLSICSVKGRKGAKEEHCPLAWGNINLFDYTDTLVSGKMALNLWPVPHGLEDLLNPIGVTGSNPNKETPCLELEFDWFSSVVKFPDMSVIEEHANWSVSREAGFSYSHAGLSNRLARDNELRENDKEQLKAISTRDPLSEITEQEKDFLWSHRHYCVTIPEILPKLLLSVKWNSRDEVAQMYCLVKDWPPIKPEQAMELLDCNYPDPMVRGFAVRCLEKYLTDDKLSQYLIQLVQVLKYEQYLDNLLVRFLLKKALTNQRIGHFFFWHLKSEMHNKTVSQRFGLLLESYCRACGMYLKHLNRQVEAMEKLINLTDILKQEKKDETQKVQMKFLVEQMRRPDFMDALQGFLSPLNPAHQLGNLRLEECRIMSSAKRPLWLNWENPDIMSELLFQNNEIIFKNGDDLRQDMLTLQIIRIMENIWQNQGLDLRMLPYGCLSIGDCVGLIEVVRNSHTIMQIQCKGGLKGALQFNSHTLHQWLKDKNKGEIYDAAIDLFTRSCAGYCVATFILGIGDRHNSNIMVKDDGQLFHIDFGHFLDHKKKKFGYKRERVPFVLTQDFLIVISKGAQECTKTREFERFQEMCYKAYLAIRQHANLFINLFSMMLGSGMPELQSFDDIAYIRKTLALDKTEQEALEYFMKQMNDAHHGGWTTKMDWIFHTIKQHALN", "assay": "Inhibition of human full length PIK3CA assessed as residual activity at 5 uM using PI:PS (1:3) as a substrate incubated for 10 mins by scintillation counting analysis relative to control", "conditions": "full length PIK3CA enzyme, probe PI:PS (1:3), read-out: Activity", "summary_of_the_method": "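Radiometric kinase reaction with 10–50 ng enzyme and compound fixed at 5 μM, 10 μL at 30 °C for 10 min. Reactions spotted on filter and counted by scintillation. Residual activity is the mean ± SD of two independent experiments.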"}, "[18]": {"target": "Src (Proto-oncogene tyrosine-protein kinase Src) (Homo sapiens, UniProt P12931)", "sequence (P12931 2-536 limits assumed)": "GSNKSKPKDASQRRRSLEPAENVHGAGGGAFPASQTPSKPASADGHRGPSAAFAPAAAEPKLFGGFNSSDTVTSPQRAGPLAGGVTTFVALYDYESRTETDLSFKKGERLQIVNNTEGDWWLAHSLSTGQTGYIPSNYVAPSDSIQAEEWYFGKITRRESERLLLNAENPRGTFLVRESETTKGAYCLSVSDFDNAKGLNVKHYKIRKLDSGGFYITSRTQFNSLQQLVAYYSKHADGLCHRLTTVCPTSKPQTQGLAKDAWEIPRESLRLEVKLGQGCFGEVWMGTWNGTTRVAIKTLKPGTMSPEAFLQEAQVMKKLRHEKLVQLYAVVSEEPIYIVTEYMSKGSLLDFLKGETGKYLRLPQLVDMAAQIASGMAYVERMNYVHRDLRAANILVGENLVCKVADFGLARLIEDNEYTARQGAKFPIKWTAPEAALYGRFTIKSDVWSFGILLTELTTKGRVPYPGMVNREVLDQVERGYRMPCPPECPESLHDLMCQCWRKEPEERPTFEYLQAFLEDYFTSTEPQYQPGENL", "assay": "Inhibition of human recombinant N terminal His6 tagged full length Src assessed as residual activity at 5 uM using KVEKIGEGTYGVVYK as a substrate in the presence of NP-40 incubated for 10 mins by scintillation counting analysis relative to control", "conditions": "probe KVEKIGEGTYGVVYK, read-out: Activity", "summary_of_the_method": "as §2"}, "[19]": {"tested_on": "dengue virus type 2", "assay": "Antiviral activity against Dengue virus serotype 2 New Guinea C infected in pre-seeded Huh-7 cells assessed as inhibition of viral replication incubated for 72 hrs by immunodetection based secondary yield reduction assay", "assay_type": "functional, organism-based", "conditions": "Dengue virus, New Guinea C, Huh-7, 72 h; read-out: IC50"}, "[20]": {"tested_on": "Influenza A virus", "assay": "Antiviral activity against Influenza A Puerto Rico/8/34/H1N1 infected in human A549 cells assessed as inhibition of viral replication after 24 hrs by hemagglutination assay", "assay_type": "functional, organism-based", "conditions": "A/Puerto Rico/8/1934(H1N1), A549, 24 h"}, "[21]": {"target": "CDK9/cyclin T1 (Homo sapiens, UniProt P50750)", "sequence (O60563 whole entry)": "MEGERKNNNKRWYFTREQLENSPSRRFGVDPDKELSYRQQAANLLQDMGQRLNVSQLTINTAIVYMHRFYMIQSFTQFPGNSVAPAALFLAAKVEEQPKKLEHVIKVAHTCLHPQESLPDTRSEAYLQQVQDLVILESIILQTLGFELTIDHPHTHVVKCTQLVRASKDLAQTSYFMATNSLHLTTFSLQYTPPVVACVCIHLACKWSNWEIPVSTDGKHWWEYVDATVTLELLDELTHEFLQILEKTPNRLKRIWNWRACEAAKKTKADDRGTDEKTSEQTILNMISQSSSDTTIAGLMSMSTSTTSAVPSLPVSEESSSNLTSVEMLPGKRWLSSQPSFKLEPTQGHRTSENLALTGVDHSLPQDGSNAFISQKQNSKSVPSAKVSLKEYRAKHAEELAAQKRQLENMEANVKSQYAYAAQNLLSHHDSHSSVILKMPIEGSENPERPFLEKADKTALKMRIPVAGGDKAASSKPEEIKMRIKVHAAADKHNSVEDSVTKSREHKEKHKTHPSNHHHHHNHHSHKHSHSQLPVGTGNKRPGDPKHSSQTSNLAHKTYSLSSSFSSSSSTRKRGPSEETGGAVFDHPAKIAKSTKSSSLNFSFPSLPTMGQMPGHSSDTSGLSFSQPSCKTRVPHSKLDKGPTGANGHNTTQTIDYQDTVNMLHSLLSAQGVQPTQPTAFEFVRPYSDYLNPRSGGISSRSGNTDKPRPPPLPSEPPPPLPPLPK", "sequence (P50750 whole entry)": "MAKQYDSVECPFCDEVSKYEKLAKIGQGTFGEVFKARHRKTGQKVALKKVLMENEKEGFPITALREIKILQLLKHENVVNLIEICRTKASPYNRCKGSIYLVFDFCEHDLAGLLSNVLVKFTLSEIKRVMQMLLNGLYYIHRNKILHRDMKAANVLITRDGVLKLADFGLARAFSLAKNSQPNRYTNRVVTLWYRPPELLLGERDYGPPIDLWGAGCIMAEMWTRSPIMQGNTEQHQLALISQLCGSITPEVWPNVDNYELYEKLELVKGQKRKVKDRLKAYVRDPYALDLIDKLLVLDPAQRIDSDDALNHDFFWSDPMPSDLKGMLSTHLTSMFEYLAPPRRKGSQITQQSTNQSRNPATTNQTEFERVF", "assay": "Inhibition of human full length CDK9/ His-tagged cT1 assessed as residual activity at 5 uM using CDKtide as a substrate in the presence of BSA incubated for 10 mins by scintillation counting analysis relative to control", "assay_type": "protein-complex assay", "conditions": "full length CDK9/His-tagged cyclin T1 complex, probe CDKtide, read-out: Activity", "summary_of_the_method": "as §2"}}}
{"smiles": "Fc1cccc(Nc2nc(NCCOc3ccccc3)nc3[nH]cnc23)c1", "values": [{"measurement": "selectivity ratio at 72 h", "setting": "[1]", "value": 17}, {"measurement": "IC50", "setting": "[2]", "value": 31.2, "unit": "µM"}, {"measurement": "IC50", "setting": "[3]", "value": "Not Active"}, {"measurement": "IC50", "setting": "[4]", "value": 18.9, "unit": "µM"}, {"measurement": "selectivity ratio at 72 h", "setting": "[5]", "value": 68}, {"measurement": "selectivity ratio", "setting": "[6]", "value": 5.5}, {"measurement": "selectivity ratio", "setting": "[7]", "value": 2.8}, {"measurement": "CC50", "setting": "[8]", "value": 77, "unit": "µM"}, {"measurement": "activity at 10 min, 5 µM", "setting": "[9]", "value": 54, "unit": "%"}, {"measurement": "IC50", "setting": "[10]", "value": 14, "unit": "µM"}, {"measurement": "CC50", "setting": "[11]", "value": 58, "unit": "µM"}, {"measurement": "IC50", "setting": "[12]", "value": "> 100", "unit": "µM"}, {"measurement": "IC50", "setting": "[13]", "value": 2.9, "unit": "µM"}, {"measurement": "CC50", "setting": "[14]", "value": 200, "unit": "µM"}, {"measurement": "activity at 10 min, 5 µM", "setting": "[15]", "value": "> 98", "unit": "%"}, {"measurement": "IC50", "setting": "[16]", "value": "Not Active"}, {"measurement": "activity at 10 min, 5 µM", "setting": "[17]", "value": 69, "unit": "%"}, {"measurement": "activity at 10 min, 5 µM", "setting": "[18]", "value": 45, "unit": "%"}, {"measurement": "IC50", "setting": "[19]", "value": 12, "unit": "µM"}, {"measurement": "IC50", "setting": "[20]", "value": 20.8, "unit": "µM"}, {"measurement": "activity at 10 min, 5 µM", "setting": "[21]", "value": 87, "unit": "%"}]}
